ChEMBL document CHEMBL1833903, “Isomeric acetoxy analogs of celecoxib and their evaluation as cyclooxygenase inhibitors” (Bioorg Med Chem Lett, 2011)
Active and inactive are the calls of the source. The rule behind the calls is not given here.

Assays:
[1] = target: T1, Prostaglandin G/H synthase 1 (Ovis aries, UniProt P05979); assay: Inhibition of ovine COX1 by enzyme immuno assay
T1 sequence (P05979 whole entry): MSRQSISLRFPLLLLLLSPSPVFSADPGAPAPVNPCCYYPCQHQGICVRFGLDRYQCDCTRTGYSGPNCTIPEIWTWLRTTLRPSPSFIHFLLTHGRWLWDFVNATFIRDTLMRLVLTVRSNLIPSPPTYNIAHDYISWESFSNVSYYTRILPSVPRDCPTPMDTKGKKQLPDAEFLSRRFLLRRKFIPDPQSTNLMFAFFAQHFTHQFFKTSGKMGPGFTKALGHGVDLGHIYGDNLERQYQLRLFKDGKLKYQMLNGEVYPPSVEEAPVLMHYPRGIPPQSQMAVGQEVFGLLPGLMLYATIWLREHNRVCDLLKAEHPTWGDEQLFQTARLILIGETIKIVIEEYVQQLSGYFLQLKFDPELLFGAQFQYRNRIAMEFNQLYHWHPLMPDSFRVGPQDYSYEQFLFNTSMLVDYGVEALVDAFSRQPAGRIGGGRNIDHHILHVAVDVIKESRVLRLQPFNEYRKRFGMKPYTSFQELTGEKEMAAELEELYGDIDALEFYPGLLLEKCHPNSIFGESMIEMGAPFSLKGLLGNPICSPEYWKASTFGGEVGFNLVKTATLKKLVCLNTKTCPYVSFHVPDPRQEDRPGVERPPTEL

[2] = system: Rattus norvegicus; assay: Antiinflammatory activity in rat assessed as inhibition of carrageenan-induced hind paw edema at 50 mg/kg, po measured after 3 hrs post dose; assay type: functional, organism-based; set-up: dose 50 mg/kg
Summary of the method: (§1)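 Male Sprague-Dawley rats; paw edema induced with carrageenan; test compound given orally at the stated dose. Edema inhibition read 3 h after dosing, as a mean of n = 4. ED50 values were derived where determined.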

[3] = system: Rattus norvegicus; assay: Antiinflammatory activity in po dosed rat assessed as inhibition of carrageenan-induced hind paw edema measured after 3 hrs post dose; assay type: functional; summary of the method: as §1
[4] = system: Rattus norvegicus; assay: Antiinflammatory activity in rat assessed as inhibition of carrageenan-induced hind paw edema at 10 mg/kg, po measured after 3 hrs post dose; assay type: functional, organism-based; set-up: dose 10 mg/kg; summary of the method: as §1

| IC50 [1] | Compound | also measured |
| --- | --- | --- |
| > 100 µM | CC(=O)Oc1cc(C)ccc1-c1cc(C(F)(F)F)nn1-c1ccc(S(N)(=O)=O)cc1 | inhibition [2]: inactive |
| > 100 µM | CC(=O)Oc1cc(C)ccc1-c1cc(C(F)(F)F)nn1-c1ccc(S(C)(=O)=O)cc1 |  |
| > 100 µM | CC(=O)Oc1cc(F)ccc1-c1cc(C(F)(F)F)nn1-c1ccc(S(C)(=O)=O)cc1 |  |
| > 100 µM | CC(=O)Oc1cccc(-c2cc(C(F)(F)F)nn2-c2ccc(S(N)(=O)=O)cc2)c1 |  |
| > 100 µM | CC(=O)Oc1ccc(-c2cc(C(F)(F)F)nn2-c2ccc(S(N)(=O)=O)cc2)cc1 | inhibition [2]: inactive |

Further lines, the molecule ahead of its results:

| Compound | IC50 [1] | also measured |
| --- | --- | --- |
| CC(C)Cc1ccc(C(C)C(=O)O)cc1 (centres undefined) [IBUPROFEN] |  | ED50 [3]: 67.4 mg/kg |
| CC(=O)Oc1ccc(-c2cc(C(F)(F)F)nn2-c2ccc(S(C)(=O)=O)cc2)cc1 | 80.3 µM |  |
| CC(=O)Oc1cc(-c2cc(C(F)(F)F)nn2-c2ccc(S(C)(=O)=O)cc2)ccc1C |  | inhibition [4]: inactive |
| Cc1ccc(-c2cc(C(F)(F)F)nn2-c2ccc(S(N)(=O)=O)cc2)c(O)c1 | 36 µM | inhibition [4]: inactive |
| CC(=O)Oc1cc(-c2cc(C(F)(F)F)nn2-c2ccc(S(N)(=O)=O)cc2)ccc1C | > 100 µM | inhibition [2]: inactive |
| CC(=O)Oc1cc(F)ccc1-c1cc(C(F)(F)F)nn1-c1ccc(S(N)(=O)=O)cc1 | 0.7 µM | ED50 ([3]; Rattus norvegicus, po, 3 h, read-out: ED50): 42.3 mg/kg |
| CC(=O)Oc1cccc(-c2cc(C(F)(F)F)nn2-c2ccc(S(C)(=O)=O)cc2)c1 | > 100 µM |  |
| CC(=O)Oc1ccccc1C(=O)O [ASPIRIN] |  | ED50 [3]: 129 mg/kg |
| CC(=O)Oc1ccccc1-c1cc(C(F)(F)F)nn1-c1ccc(S(N)(=O)=O)cc1 | > 100 µM |  |
